Reference: ChEMBL document CHEMBL4184105, “Synthesis and biological evaluation of novel mono- and bivalent ASGP-R-targeted drug-conjugates” (Bioorg Med Chem Lett, 2018)
The source made the active and inactive calls. The calls are words filed in the database; no cut-off is given here.

Assays:
[1] = Stability of compound at pH 5 after 24 hrs by HPLC-MS analysis; format: physicochemical; conditions: buffer, pH 5, 24 h
[2] = Binding affinity to rabbit asialoglycoprotein receptor by SPR assay; design: species or system Oryctolagus cuniculus
[3] = Stability of compound at pH 7.4 after 24 hrs by HPLC-MS analysis; format: physicochemical; conditions: buffer, pH 7.4, 24 h
HepG2 [4] = assay: Induction of morphological changes in human HepG2 cells assessed as mitosis with more than 2 poles at 1 umol after 24 hrs by DAPI staining-based immunofluorescence assay; format: functional, cell-based
Method in brief: (§1)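 HepG2 cells were fixed, permeabilized and immunostained with an anti-α-tubulin antibody, with nuclei counterstained by DAPI. Nuclear and cytoskeletal (microtubule, mitotic spindle) morphology was then examined by immunofluorescence microscopy alongside untreated cells.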

HepG2 [5] = assay: Induction of morphological changes in human HepG2 cells assessed as altered microtubule structure at 1 umol after 24 hrs by DAPI staining-based immunofluorescence assay; format: functional, cell-based; method in brief: as §1
HepG2 [6] = assay: Cytotoxicity against human HepG2 cells by MTS assay; format: functional
HepG2 [7] = assay: Induction of morphological changes in human HepG2 cells assessed as abnormal nuclei at 1 umol after 24 hrs by DAPI staining-based immunofluorescence assay; format: functional, cell-based; method in brief: as §1

| Compound | Stability [1] | Kd [2] [µM] | Stability [3] | Activity (HepG2 [4]) | Activity (HepG2 [5]) | CC50 (HepG2 [6]) [µM] | Activity (HepG2 [7]) |
| --- | --- | --- | --- | --- | --- | --- | --- |
| C=CCO[C@@H]1O[C@H](Cn2cc(CCCC(=O)O[C@H]3C[C@H]4OC[C@@]4(OC(C)=O)[C@H]4[C@H](OC(=O)c5ccccc5)[C@]5(O)C[C@H](OC(=O)[C@H](OC(=O)CCCc6cn(C[C@H]7O[C@@H](OCC=C)[C@H](NC(C)=O)[C@@H](O)[C@H]7O)nn6)[C@@H](NC(=O)c6ccccc6)c6ccccc6)C(C)=C([C@@H](OC(C)=O)C(=O)[C@]34C)C5(C)C)nn2)[C@H](O)[C@H](O)[C@H]1NC(C)=O | Stable | 0.000327 | Stable | – | – | – | – |
| CC(=O)N[C@@H]1[C@@H](O)[C@@H](O)[C@@H](CO)O[C@H]1n1cc(CCCC(=O)O[C@H]2C[C@H]3OC[C@@]3(OC(C)=O)[C@H]3[C@H](OC(=O)c4ccccc4)[C@]4(O)C[C@H](OC(=O)[C@H](OC(=O)CCCc5cn([C@@H]6O[C@H](CO)[C@H](O)[C@H](O)[C@H]6NC(C)=O)nn5)[C@@H](NC(=O)c5ccccc5)c5ccccc5)C(C)=C([C@@H](OC(C)=O)C(=O)[C@]23C)C4(C)C)nn1 | Stable | 0.00139 | Stable | Active | Active | 22.9 | Active |
| CC(=O)O[C@H]1C(=O)[C@@]2(C)[C@H]([C@H](OC(=O)c3ccccc3)[C@]3(O)C[C@H](OC(=O)[C@H](O)[C@@H](NC(=O)c4ccccc4)c4ccccc4)C(C)=C1C3(C)C)[C@]1(OC(C)=O)CO[C@@H]1C[C@@H]2O [PACLITAXEL] | Stable | – | Stable | Active | Active | 0.12 to 0.21 | Active |
| CC(=O)N[C@H]1[C@H](OCCCCCCNC(=O)CCOCC(COCCC(=O)NCCCCCCO[C@@H]2O[C@H](CO)[C@H](O)[C@H](O)[C@H]2NC(C)=O)(COCCC(=O)NCCCCCCO[C@@H]2O[C@H](CO)[C@H](O)[C@H](O)[C@H]2NC(C)=O)NC(=O)CCCCCCCCCCn2cc(CCCC(=O)O[C@@H](C(=O)O[C@H]3C[C@@]4(O)[C@@H](OC(=O)c5ccccc5)[C@@H]5[C@]6(OC(C)=O)CO[C@@H]6C[C@H](O)[C@@]5(C)C(=O)[C@H](OC(C)=O)C(=C3C)C4(C)C)[C@@H](NC(=O)c3ccccc3)c3ccccc3)nn2)O[C@H](CO)[C@H](O)[C@@H]1O | Stable | 0.00136 | Stable | – | – | 0.11 | – |
| CC(=O)N[C@H]1[C@H](OCCCCCCNC(=O)CCOCC(COCCC(=O)NCCCCCCO[C@@H]2O[C@H](CO)[C@H](O)[C@H](O)[C@H]2NC(C)=O)(COCCC(=O)NCCCCCCO[C@@H]2O[C@H](CO)[C@H](O)[C@H](O)[C@H]2NC(C)=O)NC(=O)CCCCCCCCCCN=[N+]=[N-])O[C@H](CO)[C@H](O)[C@@H]1O | – | 0.00216 | – | – | – | – | – |
| CC(=O)N[C@H]1[C@H](OCCn2cc(CCCC(=O)O[C@H]3C[C@H]4OC[C@@]4(OC(C)=O)[C@H]4[C@H](OC(=O)c5ccccc5)[C@]5(O)C[C@H](OC(=O)[C@H](OC(=O)CCCc6cn(CCO[C@@H]7O[C@H](CO)[C@H](O)[C@H](O)[C@H]7NC(C)=O)nn6)[C@@H](NC(=O)c6ccccc6)c6ccccc6)C(C)=C([C@@H](OC(C)=O)C(=O)[C@]34C)C5(C)C)nn2)O[C@H](CO)[C@H](O)[C@@H]1O | Stable | – | Stable | Active | Active | – | Active |

Second part, led by results:

| Stability [1] | Kd [2] [µM] | Stability [3] | Compound | Activity (HepG2 [4]) | Activity (HepG2 [5]) | CC50 (HepG2 [6]) [µM] | Activity (HepG2 [7]) |
| --- | --- | --- | --- | --- | --- | --- | --- |
| Stable | 0.000161 | Stable | C=CCO[C@@H]1O[C@H](Cn2cc(CCCC(=O)O[C@@H](C(=O)O[C@H]3C[C@@]4(O)[C@@H](OC(=O)c5ccccc5)[C@@H]5[C@]6(OC(C)=O)CO[C@@H]6C[C@H](O)[C@@]5(C)C(=O)[C@H](OC(C)=O)C(=C3C)C4(C)C)[C@@H](NC(=O)c3ccccc3)c3ccccc3)nn2)[C@H](O)[C@H](O)[C@H]1NC(C)=O | Active | Active | 3.25 | Active |
| Stable | 0.00221 | Stable | CC(=O)N[C@@H]1[C@@H](O)[C@@H](O)[C@@H](CO)O[C@H]1n1cc(CCCC(=O)O[C@@H](C(=O)O[C@H]2C[C@@]3(O)[C@@H](OC(=O)c4ccccc4)[C@@H]4[C@]5(OC(C)=O)CO[C@@H]5C[C@H](O)[C@@]4(C)C(=O)[C@H](OC(C)=O)C(=C2C)C3(C)C)[C@@H](NC(=O)c2ccccc2)c2ccccc2)nn1 | – | – | 0.092 | – |
| Stable | 0.249 | Stable | CC(=O)N[C@H]1[C@H](OCCn2cc(CCCC(=O)O[C@@H](C(=O)O[C@H]3C[C@@]4(O)[C@@H](OC(=O)c5ccccc5)[C@@H]5[C@]6(OC(C)=O)CO[C@@H]6C[C@H](O)[C@@]5(C)C(=O)[C@H](OC(C)=O)C(=C3C)C4(C)C)[C@@H](NC(=O)c3ccccc3)c3ccccc3)nn2)O[C@H](CO)[C@H](O)[C@@H]1O | Active | Active | 0.82 | Active |
